Reference: ChEMBL document CHEMBL1772977, “Synthesis and biological evaluation of novel 4-benzylpiperazine ligands for sigma-1 receptor imaging” (Bioorg Med Chem, 2011)

Tests used:
[1] = biological target: Sigma non-opioid intracellular receptor 1 (Rattus norvegicus, UniProt Q9R0C9); assay: Displacement of (+)-[3H]pentazocine from sigma 1 receptor in rat brain membranes by competitive binding assay; type: cell membranes
Procedure, shortened: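 Sigma-1 competition binding used rat brain membranes as receptor material with (+)-[3H]pentazocine as radioligand. Ki was derived by Cheng–Prusoff from at least three independent experiments, each in triplicate, and is reported as mean ± SD.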

[2] = Displacement of [3H]ditolylguanidine from sigma 2 receptor in rat liver membrane by competitive binding assay; type: cell membranes
Procedure, shortened: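 Sigma-2 competition binding used rat liver membranes with [3H]ditolylguanidine as radioligand. 10 µM dextrallorphan was present to mask sigma-1 sites. Ki was derived by Cheng–Prusoff from at least three independent experiments, each in triplicate, and is reported as mean ± SD.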

Sequence of Sigma non-opioid intracellular receptor 1 (Q9R0C9 whole entry): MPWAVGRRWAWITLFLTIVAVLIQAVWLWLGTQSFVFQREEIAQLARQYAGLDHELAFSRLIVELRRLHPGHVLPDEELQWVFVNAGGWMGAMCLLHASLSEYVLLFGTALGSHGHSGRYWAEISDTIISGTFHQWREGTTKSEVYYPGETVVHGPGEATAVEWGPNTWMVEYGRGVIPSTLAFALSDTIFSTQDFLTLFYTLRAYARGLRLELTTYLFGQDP

Compound: Cc1ccc(CN2CCN(Cc3ccc4c(c3)OCO4)CC2)cc1
- Ki [1]: 0.91 nM
- Ki [2]: 49.8 nM
